Results as given in ChEMBL document CHEMBL3994600, “Anthenosides L-U, Steroidal Glycosides with Unusual Structural Features from the Starfish Anthenea aspera” (J Nat Prod, 2016).

What was measured:
Splenocyte = experiment: Cytotoxicity against Balb/c mouse splenocytes assessed as reduction in cell viability by MTT assay; type: cell-based
In short: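 BALB/C spleen homogenized in PBS pH 7.4, filtered through nylon voile, washed three times by centrifugation (450g, 5 min), resuspended in PBS at (2−5) × 10^6 cells/mL. Viability measured by standard MTT method; at least triplicate, mean ± SD.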

RAW264.7 [1] = experiment: Induction of ROS generation in mouse RAW264.7 cells at 10 uM after 24 hrs by 2,7-dichlorodihydrofluorescein diacetate staining based fluorescence assay; type: cell-based; settings: raw264.7, 24 h
Erythrocyte = experiment: Hemolytic activity against CD-1 mouse erythrocytes after 1 hr by spectroscopic method; type: ADME, cell-based
In short: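 CD-1 mouse blood erythrocytes washed three times in PBS pH 7.4 (450g, 5 min), resuspended to OD700 1.5, kept on ice. Suspension mixed 9:1 with test solution at various concentrations, 37 °C for 1 h. Cells pelleted; supernatant hemoglobin read at 570 nm. Expressed as % hemolysis versus control; EC50 reported.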

Ehrlich = experiment: Cytotoxicity against mouse Ehrlich carcinoma cells assessed as reduction in cell viability by MTT assay; type: cell-based
In short: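 Ehrlich ascites carcinoma (tetraploid strain) grown in the peritoneal cavity of 18–20 g CD-1 mice. Cells harvested 7−10 days after inoculation, washed twice in PBS pH 7.4 (450g, 5 min), resuspended in serum-free RPMI-1640 at about (1−2) × 10^6 cells/mL. Standard MTT viability read-out; at least triplicate, mean ± SD.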

RAW264.7 [2] = experiment: Cytotoxicity against mouse RAW264.7 cells assessed as reduction in cell viability by MTT assay; type: cell-based
In short: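 Macrophages (ATCC) grown in DMEM with 10% FBS at 37 °C, humidified 5% CO2. Viability by standard MTT method; at least triplicate, mean ± SD.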

RAW264.7 [3] = experiment: Immunomodulatory activity in mouse RAW264.7 cells assessed as inhibition of LPS-induced ROS level at 10 uM after 24 hrs by 2,7-dichlorodihydrofluorescein diacetate staining based fluorescence assay relative to control; type: functional; settings: RAW264.7, 24 h
In short: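 Macrophages allowed to adhere 2 h at 37 °C, 5% CO2, then exposed to compounds at 10 μM for 24 h. In each experiment compounds were co-incubated with E. coli 055:B5 LPS (1.0 μg/mL). H2DCF-DA added (final 10 μM), 10 min at 37 °C. Fluorescence read at 485/518 nm; at least triplicate, mean ± SD, Student's t test (p < 0.05).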

COC[C@@H](O)[C@@H]1O[C@@H](O[C@@H]2C3=C4C[C@@H](O[C@@H]5O[C@H](CO)[C@@H](O)[C@H](OC)[C@H]5O)[C@H]([C@H](C)/C=C/CC(C)C)[C@@]4(C)CC[C@@H]3[C@@]3(C)CC[C@@H](O)C[C@@H]3[C@@H]2O)[C@H](O)[C@H]1O
Non-Toxic: Activity (Splenocyte) | Activity (RAW264.7 [1]) | Activity (Erythrocyte) | Activity (Ehrlich) | Activity (RAW264.7 [2])

CO[C@@H]1[C@@H](O)[C@H](O[C@@H]2CC3=C4[C@@H](O)[C@@H](O)[C@H]5C[C@H](O)CC[C@]5(C)[C@H]4CC[C@]3(C)[C@H]2[C@H](C)/C=C/C(C)C)O[C@H](CO)[C@H]1O
Non-Toxic: Activity (Splenocyte) | Activity (RAW264.7 [1]) | Activity (Erythrocyte) | Activity (Ehrlich) | Activity (RAW264.7 [2])

COC[C@@H](O)[C@@H]1O[C@@H](O[C@@H]2CC3=C4[C@@H](O)[C@@H](O)[C@H]5C[C@H](O)CC[C@]5(C)[C@H]4CC[C@]3(C)[C@H]2[C@H](C)/C=C/[C@@H](C)C(C)C)[C@H](O)[C@H]1O
Non-Toxic: Activity (Splenocyte) | Activity (RAW264.7 [1]) | Activity (Erythrocyte) | Activity (Ehrlich) | Activity (RAW264.7 [2])

C=C(CC[C@@H](C)[C@H]1[C@H](O[C@@H]2O[C@@H]([C@H](O)COC)[C@H](O)[C@H]2O)CC2=C3[C@@H](O[C@@H]4O[C@@H]([C@H](O)CO)[C@H](OC)[C@H]4O)[C@@H](O)[C@H]4C[C@H](O)CC[C@]4(C)[C@H]3CC[C@@]21C)C(C)C
Non-Toxic: Activity (Splenocyte) | Activity (RAW264.7 [1]) | Activity (Erythrocyte) | Activity (Ehrlich) | Activity (RAW264.7 [2])

COC[C@@H](O)[C@@H]1O[C@@H](O[C@@H]2C3=C4C[C@@H](O[C@@H]5O[C@H](CO)[C@@H](O)[C@H](OC)[C@H]5O)[C@H]([C@H](C)CCCC(C)C)[C@@]4(C)CC[C@@H]3[C@@]3(C)CC[C@@H](O)C[C@@H]3[C@@H]2O)[C@H](O)[C@H]1O
Non-Toxic: Activity (Splenocyte) | Activity (RAW264.7 [1]) | Activity (Erythrocyte) | Activity (Ehrlich) | Activity (RAW264.7 [2])

CO[C@@H]1[C@@H](O)[C@H](O[C@@H]2CC3=C4[C@@H](O)[C@@H](O)[C@H]5C[C@H](O)CC[C@]5(C)[C@H]4CC[C@]3(C)[C@H]2[C@H](C)/C=C/[C@@H](C)C(C)C)O[C@H](CO)[C@H]1O
24%: inhibition at 10 µM (RAW264.7 [3])
Non-Toxic: Activity (Splenocyte) | Activity (RAW264.7 [1]) | Activity (Erythrocyte) | Activity (Ehrlich) | Activity (RAW264.7 [2])

COC[C@@H](O)[C@@H]1O[C@@H](O[C@@H]2C3=C4C[C@@H](O[C@@H]5O[C@@H]([C@H](O)COC)[C@H](O)[C@H]5O)[C@H]([C@H](C)/C=C/[C@@H](C)C(C)C)[C@@]4(C)CC[C@@H]3[C@@]3(C)CC[C@@H](O)C[C@@H]3[C@@H]2O)[C@H](O)[C@H]1O
Non-Toxic: Activity (Splenocyte) | Activity (RAW264.7 [1]) | Activity (Erythrocyte) | Activity (Ehrlich) | Activity (RAW264.7 [2])

CO[C@@H]1[C@@H](O)[C@H](O[C@@H]2CC3=C4[C@@H](O)[C@@H](O)[C@H]5C[C@H](O)CC[C@]5(C)[C@H]4CC[C@]3(C)[C@H]2[C@H](C)/C=C/[C@@H](C)C(C)C)O[C@H]1[C@H](O)CO
Non-Toxic: Activity (Splenocyte) | Activity (RAW264.7 [1]) | Activity (Erythrocyte) | Activity (Ehrlich) | Activity (RAW264.7 [2])
